From ChEMBL document CHEMBL3244057, “Diazepines. 5. Synthesis and biological action of 6-phenyl-4H-pyrrolo[1,2-a][1,4]benzodiazepines” (J Med Chem, 1978)

Key:
Mus musculus [1] = assay: Toxicity in po dosed ddY mouse assessed as motor incoordination by rotarod test; type: organism-based; settings: in vivo
Method in brief: (§1)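 Male ddY mice (18–24 g) were dosed orally with compound suspended in 5% arabic gum, six mice per dose. Three or four doses were chosen from 100, 30, 10, 3, 1, 0.3 and 0.1 mg/kg. ED50 was calculated by the Litchfield-Wilcoxon method. Muscle relaxation was scored on an inclined wooden board, and fighting was induced by electrofootshock.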

Mus musculus [2] = assay: Induction of sedative activity in po dosed ddY mouse assessed as potentiation of thiopental-induced response; type: functional; method in brief: as §1
Mus musculus [3] = assay: Taming activity in po dosed electrofootshock-induced fighting ddY mouse; type: functional; method in brief: as §1
Mus musculus [4] = assay: Muscle relaxant activity in po dosed ddY mouse; type: functional; method in brief: as §1
Mus musculus [5] = assay: Anticonvulsant activity in po dosed ddY mouse assessed as reduction of pentylenetetrazole-induced seizure; type: functional; method in brief: as §1
Mus musculus [6] = assay: Anticonvulsant activity in po dosed ddY mouse assessed as reduction of maximal electroshock-induced seizure; type: functional
[7] = Ratio of compound ED50 to diazepam ED50 for toxicity in po dosed ddY mouse assessed as motor incoordination; type: organism-based; settings: in vivo, read-out: Ratio ED50
[8] = Acute toxicity in po dosed ddY mouse assessed as mortality measured for 2 weeks; type: organism-based; settings: in vivo
Method in brief: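 Male ddY mice (18–24 g) were dosed orally with compound suspended in 5% arabic gum. Groups of four received 1000 or 2000 mg/kg, and a group of eight received 3000 mg/kg. Deaths were recorded over a 2-week observation period.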

| Compound | ED50 (Mus musculus [1]) [mg/kg] | ED50 (Mus musculus [2]) [mg/kg] | ED50 (Mus musculus [3]) [mg/kg] | ED50 (Mus musculus [4]) [mg/kg] | ED50 (Mus musculus [5]) [mg/kg] | ED50 (Mus musculus [6]) [mg/kg] | selectivity ratio [7] | LD50 at 336 h [8] [mg/kg] |
| --- | --- | --- | --- | --- | --- | --- | --- | --- |
| Clc1ccc2c(c1)C(c1ccccc1)=NCc1cccn1-2 | > 100 | 44 | – | – | – | – | – | – |
| Clc1ccc2c(c1)C(c1ccccc1Cl)=NCc1cccn1-2 | > 100 | 18 | – | – | – | – | – | – |
| Fc1ccccc1C1=NCc2cccn2-c2ccc(Cl)cc21 | > 100 | 5.2 | 39 | > 100 | 100 | > 100 | – | – |
| Cc1ccc2n1-c1ccccc1C(c1ccccc1)=NC2 | > 100 | 22 | > 100 | > 100 | > 100 | > 100 | – | – |
| Cc1ccc2n1-c1ccc(Cl)cc1C(c1ccccc1)=NC2 | > 100 | 46 | > 100 | > 100 | 100 | > 100 | – | – |
| Cc1ccc2n1-c1ccc([N+](=O)[O-])cc1C(c1ccccc1)=NC2 | > 100 | 5.8 | > 100 | > 100 | ≥ 100 | > 100 | – | – |
| Cc1ccc2n1-c1ccc(Cl)cc1C(c1ccccc1Cl)=NC2 | 100 | 2.8 | – | – | – | – | – | – |
| Cc1ccc2n1-c1ccc(Cl)cc1C(c1ccccc1F)=NC2 | > 100 | 6.9 | – | – | – | – | – | – |
| Cc1cc2n(c1C)-c1ccccc1C(c1ccccc1)=NC2 | > 100 | > 30 | > 100 | > 100 | > 100 | > 100 | – | – |
| Cc1cc2n(c1C)-c1ccc(Cl)cc1C(c1ccccc1)=NC2 | > 100 | 21 | – | – | – | – | – | – |
| Cc1cc2n(c1C)-c1ccc(Cl)cc1C(c1ccccc1Cl)=NC2 | 40 | 2.6 | – | – | – | – | – | – |
| Cc1cc2n(c1C)-c1ccc(Cl)cc1C(c1ccccc1F)=NC2 | > 100 | 8 | – | – | – | – | – | – |
| CCc1cc2n(c1C)-c1ccc(Cl)cc1C(c1ccccc1Cl)=NC2 | 16.2 | 0.6 | – | – | – | – | – | – |
| CCc1cc2n(c1C)-c1ccc(Cl)cc1C(c1ccccc1F)=NC2 | > 100 | 2.2 | – | – | – | – | – | – |
| CCc1cc2n(c1C)-c1ccc(Cl)cc1C(c1c(F)cccc1F)=NC2 | > 100 | 3 | – | – | 16.6 | – | – | – |
| Cc1cc(C)n2c1CN=C(c1ccccc1Cl)c1cc(Cl)ccc1-2 | 15.5 | 0.34 | – | – | 1.4 | – | 2 | 930 |
| Cc1cc(C)n2c1CN=C(c1ccccc1F)c1cc(Cl)ccc1-2 | > 30 | 2.4 | – | 20.5 | – | – | – | – |
| Cc1cc(C)n2c1CN=C(c1c(F)cccc1F)c1cc(Cl)ccc1-2 | 16.2 | 0.7 | – | 6.4 | – | – | – | – |
| CN1C(=O)CN=C(c2ccccc2)c2cc(Cl)ccc21 [DIAZEPAM] | 5.4 | 0.3 | – | 0.6 | 0.6 | – | – | – |
